Screens from PubChem BioAssay.
sdo1 growth: sdo1-depleted yeast growth rescue; S. cerevisiae sdo1-depleted JHY4D growth rescue, OD600 30 h; active compounds read high; pdr5 snq2 efflux-pump mutant strain; z-score at 10 µM; hit rate 0.21% among 140,000;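 active = z-score above 3 at both the 24 hr and the 30 hr optical density reads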
HCT116 bCat-KO: beta-catenin-lacking colon tumor cell growth suppression | HCT116 beta-catenin knockout viability, CellTiter-Glo, 60 h; active compounds read low | viability, % at 10 µM | hit rate 1.5% among 140,000 | AID 818;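 active = viability at or under a set limit, the compound median less 4 SD, cut at about 6% in these data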
Yeast life ext: yeast lifespan extension. S. cerevisiae growth with nicotinamide, OD615; deaD strain in restrictive glucose medium. inhibition of the nicotinamide effect, % at 10 µM. hit rate 0.68% among 130,000. AID 775;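 active = inhibition above a set limit, placed 3 SD over the median of all compounds, cut at about 26% in these data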
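Assay system: DeaD-strain S. cerevisiae. Medium: CSMM-D glucose medium, restrictive. Reagent: nicotinamide, 1.5 mM, co-present with compound. Compound: 10 µM single point, 0.25% DMSO. Schedule: culture preincubation 4 h, compound exposure 48 h, both 30 °C. Detection: absorbance at 615 nm.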
BB579 growth dn: chemicals that inhibit yeast BB579 growth in restrictive medium (lifespan-shortening candidates); AID 804; S. cerevisiae BB579 growth, OD615, 48 h; hit rate 0.51% among 140,000; inhibition, % at 10 µM;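 active = inhibition above a set limit, 3 SD over the mean compound inhibition, cut at about 44% in these data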
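Assay system – yeast BB579 (DeaD) · Dosing – single compound dose of 10 µM, 0.25% DMSO final · Detection – OD615 turbidity measurement · Buffer or medium – CSMM-D restrictive synthetic medium containing dextrose (glucose) · Benchmarks – positive control amphotericin B 10 µg/mL · Incubation – 48 h exposure, 30 °C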
PTEN del growth: growth suppressors of cells with PTEN tumor suppressor deletion; hit rate 1.2% among 140,000; viability, % at 10 µM; HCT116 PTEN-null viability, CellTiter-Glo, 60 h; active compounds read low;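 active = viability at or below a set limit, 4 SD under the median of all tested compounds, cut at about 3.7% in these data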;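 note: PTEN knockout HCT116 line with beta catenin targeted HCT116 as companion control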
Numbers stand for hits; n = inactive; x = no result shown. Hits are enriched below; roughly 2.8% of the tested compounds scored in any of these assays.

SMILES	sdo1 growth	HCT116 bCat-KO	Yeast life ext	BB579 growth dn	PTEN del growth
CCOC(=O)/C=C/C(=O)OCC(=O)Nc1ccc(OC)c(Cl)c1	n	n	n	n	n
Cc1cc(C)c(NC(=O)CS(=O)CC(=O)NC2CCCc3ccccc32)c(C)c1 (stereo not drawn)	n	n	n	n	n
O=C(CCl)N1c2ccccc2OCC1c1ccccc1 (stereo not drawn)	n	n	47	n	n
CC[n+]1c(/C=C/C=C/N(C(C)=O)c2ccccc2)sc2cc(OC)ccc21	n	6.0	n	n	n
COCCNC(=O)C(OC(=O)c1cc2oc(C)cc2n1C)C(C)C (stereo not drawn)	n	n	n	n	n
Fc1ccc(/C=C2\CCCC3=C2Nc2ncnn2C3c2ccc(F)cc2)cc1 (stereo not drawn)	n	2.0	n	n	1.8
Cc1ccc(-c2nc(NC(=O)c3nn(C)cc3[N+](=O)[O-])sc2C)cc1C	n	1.6	n	n	1.4
Cc1cccc(/N=C/c2c(O)cc(C)oc2=O)n1	n	n	n	n	n
Nc1nnnn1/N=C/c1cc(Cl)cc(Cl)c1OCc1ccc(Cl)cc1Cl	n	3.2	n	n	n
FC(F)(F)c1cnc(-c2cnc3c(-c4ccc(Cl)cc4)cnn3c2)c(Cl)c1	n	n	n	n	n
COc1ccc(CC(=O)OCC(=O)Nc2c(C)n(C)n(-c3ccccc3)c2=O)cc1	n	n	n	n	n
Cc1[nH]nc(-c2ccc(O)cc2O)c1-c1ccc(Cl)cc1	n	n	n	n	n
CCC(CC)C(=O)Nc1cccc(/C(C)=N\NC(=O)c2ccc(C)s2)c1	n	n	n	n	n
CN(C)c1ccc(/C=C/c2ccc3ccccc3[n+]2C)cc1	n	2.1	n	66	2.0
Cc1cccc(-c2cc(C(=O)NCc3ccccn3)c3ccccc3n2)c1	n	n	n	n	n
Cc1cnc(N)c2c(=O)oc3ccccc3c12	n	n	n	n	n
O=C(Cn1sc2ccccc2c1=O)NC12CC3CC(CC(C3)C1)C2	n	0.7	n	n	1.1
Cc1ccc(C(=O)NC(=C(Cl)Cl)S(=O)(=O)c2ccc(C)cc2)cc1	n	n	n	n	n
COc1ccc(C(C(=O)NC2CCCCC2)N(C(=O)CCl)c2ccc(C)cc2)cc1 (stereo not drawn)	n	5.0	n	n	2.2
Cc1ccc(/C=C/C(=O)c2nc3ccccc3[nH]2)cc1	n	2.5	n	n	2.7
COc1c(Br)cc(Br)cc1/C=N/n1c(C)nnc1C	n	n	37	n	n
COc1ccc(CCNC(=O)COC(=O)c2ccc(Br)o2)cc1OC	n	n	n	n	n
CCn1c(CNc2ccc(C)cc2)nnc1SCC(N)=O	n	n	x	n	n
O=C(NCc1cccnc1)/C(=C/c1ccc(-c2ccc(Cl)cc2)o1)S(=O)(=O)c1ccccc1	n	1.7	n	n	1.3
COc1ccc(NC(=O)CSc2c3c(nc4ccccc24)CCCC3)c(OC)c1	n	5.9	n	n	n
SMILES	sdo1 growth	HCT116 bCat-KO	Yeast life ext	BB579 growth dn	PTEN del growth
COc1ccccc1NC(=O)c1cc2ccccc2o/c1=N\O	n	4.5	n	n	2.7
O=C(COc1ccc2oc(-c3ccccc3)cc(=O)c2c1)Nc1ccccc1	n	n	n	n	n
C=CCn1c(SCC(=O)c2[nH]c(C)c(C(=O)OCC)c2C)nc2scc(-c3ccc(OC)cc3)c2c1=O	n	1.7	n	n	1.6
COc1ccc(C(C)=O)cc1CSc1nnc(Nc2ccccc2)s1	n	n	n	n	n
Cc1ccccc1C(=O)c1ccc2c(c1)n(C)c(=O)n2C	n	n	n	n	n
CN(C)CCNc1ncnc2c1sc1nc(N3CCOCC3)c3c(c12)CC(C)(C)SC3	n	1.7	n	n	1.8
O=C(Nc1nc2ccccc2n1CCN1CCOCC1)c1cn(-c2ccccc2)nc1-c1ccccc1	n	n	173.3	n	n
O=C(NCCNCCO)c1c(O)c2cccc3c2n(c1=O)CCC3	n	n	33.0	n	n
COc1ccc(CNC(=O)c2c(O)c3cccc4c3n(c2=O)CCC4)cc1OC	n	n	34.1	n	n
Cc1ccc(-c2nnn(CC(=O)N(Cc3ccccc3)C(C(=O)NC3CCCC3)c3ccncc3)n2)o1 (stereo not drawn)	n	n	n	n	n
CC(=O)N(c1c(C)n(C)n(-c2ccccc2)c1=O)C1(C(=O)NC2CCCCC2)CCCCC1	n	n	n	n	n
CC(=O)Nc1nc2ccccc2n1CCN1CCOCC1	n	n	x	n	n
Cn1cc([N+](=O)[O-])c(C(=O)Nc2ccc(-c3nc4ccccc4[nH]3)cc2)n1	n	n	n	n	n
CC1CCCN(CCOCCOc2ccc(Br)cc2Cl)C1 (stereo not drawn)	n	n	n	n	n
Cc1ccccc1OC(=O)n1c(=S)oc2cc(Cl)ccc21	n	n	80	n	n
CCc1cccc(CC)c1N1C(=O)c2cc(N3CCOCC3)c([N+](=O)[O-])cc2C1=O	n	n	n	n	n
O=C(CCSc1nnc(-c2ccncc2)o1)Nc1ccc(Cl)cc1	n	n	n	86	n
O=C(c1ccccc1)c1c2c(cc3sc4ccccc4[n+]13)-c1cccc3cccc-2c13	n	2.1	n	n	2.3
On1onc2c3cc(-c4ccccc4)nc3ccc21	n	1.8	n	n	1.2
COC(=O)c1ccc(COc2ccccc2/C=C(\C#N)C(=O)Nc2ccccc2C)cc1	n	n	n	n	n
Cc1cc(/C=N/n2cnnc2)c(C)n1-c1ccc(OCc2ccc(Cl)cc2Cl)cc1	n	3.7	n	46	n
Clc1ccc2c(c1)C(N1CCNCC1)Cc1ccccc1S2 (stereo not drawn)	n	1.5	x	n	1.7
COc1ccc(-c2n[nH]c(C(F)(F)F)c2-c2cc3ccccc3o2)c(O)c1	n	n	n	99.6	n
COc1cccc(/C=N/Nc2ncnc3scc(-c4ccccc4)c23)c1O	n	n	n	n	n
CCOc1ccc(C(C(=O)NC2CCCCC2)N(C(=O)Cc2cccs2)c2ccc(-n3cnnn3)c(OC)c2)cc1 (stereo not drawn)	n	n	n	n	3.3
SMILES	sdo1 growth	HCT116 bCat-KO	Yeast life ext	BB579 growth dn	PTEN del growth
Cc1[nH]oc(=O)c1N=Nc1ccccc1	n	n	32	n	n
Nc1nnnn1/N=C/c1ccccc1OCc1ccc(Cl)cc1Cl	n	n	n	n	n
COc1ccccc1NC(=O)CC1COc2ccccc2O1 (stereo not drawn)	n	n	n	n	n
O=C(NCc1cccnc1)/C(=C\c1ccc(-c2ccc(Br)cc2)o1)S(=O)(=O)c1ccccc1	n	1.6	n	n	0.9
O=C(COc1ccc2ccccc2c1)Nc1ccc2c3c(cccc13)CC2	n	n	n	n	n
CN(C)c1c([N+](=O)[O-])ncn1C	n	n	n	n	n
Cc1sc2cc3c(c(C(=O)c4ccccc4)[n+]2c1C)-c1cccc2cccc-3c12	n	2.2	n	n	2.1
O=S1(=O)C=CC(Sc2nc3ccccc3[nH]2)C1 (stereo not drawn)	n	n	n	n	n
CCOC(=O)CN1C(=O)S/C(=C/C=C/c2ccc(N(C)C)cc2)C1=O	n	n	n	n	n
CCOC(=O)c1nn(-c2cccc(C)c2)c2nnc(Cc3ccc(C)cc3)c(=O)n12	n	n	n	n	n
